Results on 20 compounds are retold here after ChEMBL document CHEMBL3868633, “Linker dependent intercalation of bisbenzimidazole-aminosugars in an RNA duplex; selectivity in RNA vs. DNA binding” (Bioorg Med Chem Lett, 2016).

The nature of assay [1]: Binding affinity to poly(rA).(rU) RNA duplex (unknown origin) assessed as thermal stability by measuring change in melting temperature at 5 uM by UV-Vis spectrophotometry. The essentials: (§1)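 UV thermal denaturation of poly(rA)•(rU) duplex at 15 µM/bp, with and without ligand, in 10 mM sodium cacodylate, 0.5 mM EDTA, 100 mM NaCl, pH 7.0. ΔTm is the shift from the melting temperature of free RNA.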

The nature of assay [2]: Inhibition of ethidium bromide binding to r(CGCAAAUUUGCG)2 RNA (unknown origin) at 1:1 ratio of ligand:RNA measured after 5 mins by fluorescent intercalator displacement assay relative to control. The essentials: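 Buffer is 10 mM sodium cacodylate, 0.5 mM EDTA, 100 mM NaCl, pH 7.0, at 23 °C. Read-out is the percent change in fluorescence emission on ligand addition.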

Assay [3] is described as follows: Binding affinity to poly(rA).(rU) RNA duplex (unknown origin) assessed as appearance of negative induced LD signal at 348 nanometer at 100 uM after 5 mins by microvolume couette flow linear dichroism method. The procedure, abridged:
(§2)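 Linear dichroism spectra of poly(rA)•(rU) (1 mM/bp) alone and mixed with ligand at rbd 10. Run in 10 mM sodium cacodylate, 0.5 mM EDTA, 100 mM NaCl, pH 7.0, at room temperature.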

Assay [4] is described as follows: Inhibition of ethidium bromide binding to r(CGCAAAUUUGCG)2 RNA (unknown origin) after 5 mins by fluorescent intercalator displacement assay.
Assay [5] is described as follows: Binding affinity to d(CGCAAATTTGCG)2 DNA (unknown origin) assessed as thermal stability by measuring change in melting temperature by UV-Vis spectrophotometry.
Assay [6] is described as follows: Binding affinity to poly(rA).(rU) RNA duplex (unknown origin) assessed as change in LD signal at 260 nanometer at 100 uM after 5 mins by microvolume couette flow linear dichroism method. The essentials:
as §2

Assay [7] can be described thus: Binding affinity to r(CGCAAAUUUGCG)2 RNA duplex (unknown origin) assessed as thermal stability by measuring change in melting temperature at 5 uM by UV-Vis spectrophotometry.
Assay [8] is described as follows: Binding affinity to poly(rA).(rU) RNA duplex (unknown origin) assessed as change in CD band intensity at 266 nanometer measured after 5 mins by circular dichroism titration method. The procedure, abridged:
(§3)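 Circular dichroism titration of poly(rA)•(rU) at 40 µM/bp in 10 mM sodium cacodylate, 0.5 mM EDTA, 100 mM NaCl, pH 7.0, at 25 °C. Concentrated ligand is added serially, with five minutes of equilibration after each addition. Each spectrum is the average of two scans. Binding site size (rbd, RNA base pairs per drug) is taken from the change in nucleic acid CD intensity.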
(In general: CD spectra are sensitive to the conformation of chiral molecules.)

The nature of assay [9]: Binding affinity to poly(rA).(rU) RNA duplex (unknown origin) assessed as thermal stability by measuring change in melting temperature at 5 uM in presence of Hoechst 33258 by UV-Vis spectrophotometry. The essentials:
as §1

A short description of assay [10]: Binding affinity to poly(rA).(rU) RNA duplex (unknown origin) measured after 5 mins by circular dichroism titration method. The procedure, abridged:
as §3

Assay [11] in a line: Binding affinity to poly(rA).(rU) RNA duplex (unknown origin) assessed as red shift at 3 uM by UV-vis absorption method.
Assay [12] is described as follows: Binding affinity to poly(rA).(rU) RNA duplex (unknown origin) assessed as hypochromicity at 3 uM by UV-vis absorption method.
A short description of assay [13]: Binding affinity to poly(rA).(rU) RNA duplex (unknown origin) assessed as appearance of negative induced CD at 347 nanometer measured after 5 mins by circular dichroism titration method. The essentials: as §3
The nature of assay [14]: Binding affinity to poly(rA).(rU) RNA duplex (unknown origin) assessed as isosbestic point at 362 nanometer at 3 uM by UV-vis absorption method.
Assay [15] in a line: Binding affinity to poly(rA).(rU) RNA duplex (unknown origin) assessed as appearance of unidirectional induced CD at 347 nanometer measured after 5 mins by circular dichroism titration method. The procedure, abridged: as §3
Assay [16] can be described thus: Binding affinity to poly(rA).(rU) RNA duplex (unknown origin) assessed as decrease in CD band intensity at 263 nanometer measured after 5 mins by circular dichroism titration method. The essentials:
(§4)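 Poly(rA)•(rU) at 40 µM/bp in 10 mM sodium cacodylate, 0.5 mM EDTA, 100 mM NaCl, pH 7.0, 25 °C. Concentrated ligand added serially, with 5 min equilibration before each CD scan. Each measurement averages two scans. Changes in nucleic acid CD intensity are plotted against rbd (RNA base pairs per drug) to derive binding site size.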

Assay [17] can be described thus: Binding affinity to poly(rA).(rU) RNA duplex (unknown origin) assessed as appearance of induced CD band at 320 to 380 nanometer measured after 5 mins by circular dichroism titration method. The procedure, abridged:
as §4

Assay [18] in a line: Binding affinity to poly(rA).(rU) RNA duplex (unknown origin) assessed as thermal stability by measuring change in melting temperature at 5 uM in presence of neomycin by UV-Vis spectrophotometry.

Active and inactive are the calls of the source. No cut-off for these calls is given here.

For the compound `C#CCOc1ccc(-c2nc3ccc(-c4nc5ccc(N6CCN(C)CC6)cc5[nH]4)cc3[nH]2)cc1`, the ΔTm in assay [1] stood at 0 °C.
As to `CN1CCN(c2ccc3nc(-c4ccc5nc(-c6ccc(OCCCCc7cn(C[C@H]8O[C@@H](O[C@@H]9[C@@H](O)[C@H](N)C[C@H](N)[C@H]9O[C@H]9O[C@H](CN)[C@@H](O)[C@H](O)[C@H]9N)[C@H](O)[C@@H]8O[C@H]8OC(CN)[C@@H](O)[C@H](O)[C@H]8N)nn7)cc6)[nH]c5c4)[nH]c3c2)CC1` (stereo not given in full), the inhibition in assay [2] was in the range of 20.7 to 36.2%. Moreover, the result in [3] and in assay [6] was Active. Besides, the Ka in [4] came to 8.8 ×10⁶ /M. For the same compound, the ΔTm in assay [5] came out at 22.8 °C; in assay [7], 15.1 °C.
With `C#CCCCCOc1ccc(-c2nc3ccc(-c4nc5ccc(N6CCN(C)CC6)cc5[nH]4)cc3[nH]2)cc1`, the ΔTm in assay [1] was -1.2 °C.
With `NC[C@@H]1O[C@H](O[C@H]2[C@@H](O)[C@H](O[C@@H]3[C@@H](O)[C@H](N)C[C@H](N)[C@H]3O[C@H]3O[C@H](CN)[C@@H](O)[C@H](O)[C@H]3N)O[C@@H]2CO)[C@H](N)[C@@H](O)[C@@H]1O`, the outcome in assay [8] and in [10] was Active. The inhibition in assay [2] is 20.4%. Also, the ΔTm was determined as 10.8 °C in [1] and 10.5 °C in [9].
On to `CN1CCN(c2ccc3nc(-c4ccc5nc(-c6ccc(OCCCCCCOCc7cn(C[C@H]8O[C@@H](O[C@@H]9[C@@H](O)[C@H](N)C[C@H](N)[C@H]9O[C@H]9O[C@H](CN)[C@@H](O)[C@H](O)[C@H]9N)[C@H](O)[C@@H]8O[C@H]8OC(CN)[C@@H](O)[C@H](O)[C@H]8N)nn7)cc6)[nH]c5c4)[nH]c3c2)CC1` (stereo not given in full), for which the Activity in [11] stood at 10 nm; in assay [12], 34.1%. For the same compound, the result in assay [8], in assay [3], in assay [13], in [14] and in [15] was Active. Besides, the inhibition in assay [2] is 20.7 to 36.2%. Further, the ΔTm is 15.8 to 19 °C in assay [1] and 22.2 °C in assay [5].
With `C#CCOCCCCCCOc1ccc(-c2nc3ccc(-c4nc5ccc(N6CCN(C)CC6)cc5[nH]4)cc3[nH]2)cc1`, the ΔTm in [1] is 0.3 °C.
For the compound `CN1CCN(c2ccc3nc(-c4ccc5nc(-c6ccc(OCCCCOCc7cn(C[C@H]8O[C@@H](O[C@@H]9[C@@H](O)[C@H](N)C[C@H](N)[C@H]9O[C@H]9O[C@H](CN)[C@@H](O)[C@H](O)[C@H]9N)[C@H](O)[C@@H]8O[C@H]8OC(CN)[C@@H](O)[C@H](O)[C@H]8N)nn7)cc6)[nH]c5c4)[nH]c3c2)CC1` (stereo not given in full), the inhibition in assay [2] is 20.7 to 36.2%. In addition, the ΔTm in [1] is 15 °C; in assay [5], 24.6 °C. Further, the outcome in assay [3] was Active.
On to `CN1CCN(c2ccc3[nH]c(-c4ccc5[nH]c(-c6ccc(O)cc6)nc5c4)nc3c2)CC1`, for which the outcome in assay [16], in [8] and in assay [17] was Active. The Activity came to 1 nm in assay [11] and 32.2% in [12]. Besides, the inhibition in [2] worked out at 8.2%. Further, the figures for the ΔTm in assay [1] and in assay [18] were 0.4 °C and 10.5 °C, respectively.
For `CN1CCN(c2ccc3nc(-c4ccc5nc(-c6ccc(OCCOCCOCCOCCOCCOCCOCc7cn(C[C@H]8O[C@@H](O[C@@H]9[C@@H](O)[C@H](N)C[C@H](N)[C@H]9O[C@H]9O[C@H](CN)[C@@H](O)[C@H](O)[C@H]9N)[C@H](O)[C@@H]8O[C@H]8OC(CN)[C@@H](O)[C@H](O)[C@H]8N)nn7)cc6)[nH]c5c4)[nH]c3c2)CC1` (stereo not given in full), the inhibition in [2] fell in the range of 20.7 to 36.2%. Also, the outcome in assay [3] was Active. For the same compound, the thermal shift (ΔTm) came to 16.4 °C in [5] and 7.2 °C in [7].
Take `C#CCCCCCCCCCOc1ccc(-c2nc3ccc(-c4nc5ccc(N6CCN(C)CC6)cc5[nH]4)cc3[nH]2)cc1`: the ΔTm in assay [1] was -0.4 °C.
On to `CN1CCN(c2ccc3nc(-c4ccc5nc(-c6ccc(OCCCCCCCCOCc7cn(C[C@H]8O[C@@H](O[C@@H]9[C@@H](O)[C@H](N)C[C@H](N)[C@H]9O[C@H]9O[C@H](CN)[C@@H](O)[C@H](O)[C@H]9N)[C@H](O)[C@@H]8O[C@H]8OC(CN)[C@@H](O)[C@H](O)[C@H]8N)nn7)cc6)[nH]c5c4)[nH]c3c2)CC1` (stereo not given in full), for which the inhibition in assay [2] was 20.7 to 36.2%. The thermal shift (ΔTm) was found to be 21.9 °C in assay [1] and 21.7 °C in assay [5]. The outcome in assay [3] was Active.
With `CN1CCN(c2ccc3nc(-c4ccc5nc(-c6ccc(OCCCCCCCCCCCCOCc7cn(C[C@H]8O[C@@H](O[C@@H]9[C@@H](O)[C@H](N)C[C@H](N)[C@H]9O[C@H]9O[C@H](CN)[C@@H](O)[C@H](O)[C@H]9N)[C@H](O)[C@@H]8O[C@H]8OC(CN)[C@@H](O)[C@H](O)[C@H]8N)nn7)cc6)[nH]c5c4)[nH]c3c2)CC1` (stereo not given in full), the inhibition in assay [2] fell in the range of 20.7 to 36.2%. Moreover, in [3], the outcome was Active. Also, in [5], the ΔTm turned out to be 18.2 °C.
With `CN1CCN(c2ccc3nc(-c4ccc5nc(-c6ccc(OCCCCCCCCc7cn(C[C@H]8O[C@@H](O[C@@H]9[C@@H](O)[C@H](N)C[C@H](N)[C@H]9O[C@H]9O[C@H](CN)[C@@H](O)[C@H](O)[C@H]9N)[C@H](O)[C@@H]8O[C@H]8OC(CN)[C@@H](O)[C@H](O)[C@H]8N)nn7)cc6)[nH]c5c4)[nH]c3c2)CC1` (stereo not given in full), in [2], the inhibition was in the range of 20.7 to 36.2%. Besides, in assay [3], the result was Active. Besides, the values for the ΔTm in assay [5] and in assay [7] were 13.2 °C and 16.2 °C, respectively.
On to `C#CCOCCCCCCCCOc1ccc(-c2nc3ccc(-c4nc5ccc(N6CCN(C)CC6)cc5[nH]4)cc3[nH]2)cc1`, for which, in assay [1], the ΔTm was determined as 0.7 °C.
For the compound `CN1CCN(c2ccc3nc(-c4ccc5nc(-c6ccc(OCc7cn(C[C@H]8O[C@@H](O[C@@H]9[C@@H](O)[C@H](N)C[C@H](N)[C@H]9O[C@H]9O[C@H](CN)[C@@H](O)[C@H](O)[C@H]9N)[C@H](O)[C@@H]8O[C@H]8OC(CN)[C@@H](O)[C@H](O)[C@H]8N)nn7)cc6)[nH]c5c4)[nH]c3c2)CC1` (stereo not given in full), the inhibition in [2] was in the range of 20.7 to 36.2%. Also, in [3], the outcome was Active. Moreover, the ΔTm in assay [5] came out at 23.8 °C; in [7] it was 9.1 °C.
Take `C#CCOCCCCCCCCCCCCOc1ccc(-c2nc3ccc(-c4nc5ccc(N6CCN(C)CC6)cc5[nH]4)cc3[nH]2)cc1`: in assay [1], the ΔTm was -0.2 °C.
Same read-out and setting: next, `C#CCOCCCCCCCCCCOc1ccc(-c2nc3ccc(-c4nc5ccc(N6CCN(C)CC6)cc5[nH]4)cc3[nH]2)cc1`: 0.3 °C; `C#CCOCCCCOc1ccc(-c2nc3ccc(-c4nc5ccc(N6CCN(C)CC6)cc5[nH]4)cc3[nH]2)cc1`: 0.3 °C; `C#CCOCCOCCOCCOCCOCCOCCOc1ccc(-c2nc3ccc(-c4nc5ccc(N6CCN(C)CC6)cc5[nH]4)cc3[nH]2)cc1`: 0.2 °C.
As for `CN1CCN(c2ccc3nc(-c4ccc5nc(-c6ccc(OCCCCCCCCCCOCc7cn(C[C@H]8O[C@@H](O[C@@H]9[C@@H](O)[C@H](N)C[C@H](N)[C@H]9O[C@H]9O[C@H](CN)[C@@H](O)[C@H](O)[C@H]9N)[C@H](O)[C@@H]8O[C@H]8OC(CN)[C@@H](O)[C@H](O)[C@H]8N)nn7)cc6)[nH]c5c4)[nH]c3c2)CC1` (stereo not given in full), in assay [2], the inhibition fell in the range of 20.7 to 36.2%. Moreover, the ΔTm in assay [1] was 20.3 °C; in assay [5], 19 °C. Moreover, the outcome in assay [3] was Active.

The term ΔTm denotes the change in melting temperature against a reference sample. The inhibition is the relative decrease from the control value, in per cent.
